Data set [1] in a line: Antiproliferative activity against human PC3 cells after 96 hrs by SRB assay. Format: functional, cell-based. The note with it: PC-3, 96 h. The gist of the method:
(§1)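 Prostate cancer lines were exposed to compound for 96 h, with cell growth read by sulforhodamine B staining. Results are IC50 ± SEM.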

Data set [2] has as its target T1, Tubulin (Bos taurus) (UniProt Q6B856+Q862L2+Q862F3). Kind of data set: Inhibition of bovine brain tubulin polymerization at 5 uM for 20 mins by spectrophotometry. The gist of the method:
(§2)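 Bovine brain tubulin (0.4 mg, >97% pure) in general tubulin buffer pH 6.9 (80 mM PIPES, 2.0 mM MgCl2, 0.5 mM EGTA, 1 mM GTP) with compound at 5 or 10 μM, 37 °C. A340 was read each minute for 20 min, and percent inhibition was taken relative to vehicle.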

The subject of the next data set is A-375. Kind of data set: Antiproliferative activity against human A375 cells after 96 hrs by SRB assay. Format: functional, cell-based. The note with it: A-375, 96 h.
The test system of data set [3] is Liver microsome. Kind of data set: Half life in human liver microsomes at 0.5 uM by LC-MS/MS analysis.
The subject of the next data set is LNCaP. Kind of data set: Antiproliferative activity against human LNCAP cells after 96 hrs by SRB assay. Format: functional, cell-based. The gist of the method:
as §1

The subject of the next data set is Liver. The experiment in a line: Half life in mouse liver microsomes at 0.5 uM by LC-MS/MS analysis.
In data set [4] the target is T1, Tubulin (Bos taurus). The experiment in a line: Inhibition of bovine brain tubulin polymerization at 10 uM for 20 mins by spectrophotometry. Summed up:
as §2

Data set [5] deals with Liver microsome. The experiment in a line: Half life in rat liver microsomes at 0.5 uM by LC-MS/MS analysis.
Data set [6] can be described thus: Antiproliferative activity against human PPC1 cells after 96 hrs by SRB assay. Format: functional, cell-based. The note with it: PPC-1, 96 h. The gist of the method: as §1
A further data set has as its system DU-145. Kind of data set: Antiproliferative activity against human DU145 cells after 96 hrs by SRB assay. Format: functional, cell-based. The note with it: DU-145, 96 h. The gist of the method:
as §1

Data set [7] can be described thus: Antiproliferative activity against mouse B16-F1 cells after 96 hrs by SRB assay. Format: functional, cell-based. The note with it: B16-F1, 96 h.

`COc1cc(-c2nccc3[nH]c(-c4ccc5[nH]ccc5c4)nc23)cc(OC)c1OC`: the IC50 is 6 nM in data set [1], 5 nM in the data set on A-375, 5 nM in the data set on LNCaP and 42 nM in [6]. For the same compound, the inhibition amounted to 33% on Tubulin (Bos taurus) [2] and 81% against Tubulin (Bos taurus) [4]. Moreover, the t1/2 worked out at 45.3 min in the data set with Liver microsome [3], 19.7 min with Liver and 30.4 min in the data set on Liver microsome [5].
As to `COc1cc(-c2cccc3[nH]c(-c4c[nH]c5ccccc45)nc23)cc(OC)c1OC`, the IC50 in [1] was 900 nM; in the data set with A-375, 600 nM; in the data set with LNCaP, 800 nM; in the data set on DU-145, 4200 nM; in data set [6], 1300 nM.
Take `COc1cc(C(=O)c2csc(-c3ccccc3)n2)cc(OC)c1OCCN1C(=O)c2ccccc2C1=O`: the IC50 in data set [1] is over 10000 nM; in data set [7] it was 1300 nM; with A-375, 3100 nM; with LNCaP it was 1400 nM; in the data set with DU-145 it was 600 nM; in data set [6], 600 nM.
For `COc1cc(C(=O)c2csc(-c3ccccc3)n2)cc(OC)c1OC(=O)C(F)(F)F`, the IC50 was over 10000 nM in [1]; 8900 nM in [7]; 22200 nM with A-375; over 10000 nM in the data set with LNCaP; over 10000 nM with DU-145; over 10000 nM in data set [6].
For the compound `COc1cc(C(=O)c2csc(-c3ccccc3)n2)cc(OC)c1OC`, the results for the IC50 in [1], in data set [7] and in data set [6] were 21 nM, 55 nM and 43 nM, respectively.
`COc1cc(C(=O)c2csc(-c3ccccc3)n2)cc(OC)c1OC(=O)CCl`: the IC50 in data set [1] is over 10000 nM; in data set [7], 3200 nM; in the data set with A-375, 10800 nM; in the data set with LNCaP, over 10000 nM; with DU-145, over 10000 nM; in data set [6] it was over 10000 nM.
Regarding `COc1cc(C(=O)c2csc(Nc3ccc4[nH]ccc4c3)n2)cc(OC)c1OC`, the IC50 was 12 nM in data set [1]; 84 nM in [7]; 25 nM in the data set with A-375; 13 nM in the data set with LNCaP; 24 nM in the data set on DU-145; 15 nM in data set [6].
With `COc1cc(C(=O)c2csc(-c3ccccc3)n2)cc(OC)c1OCCN`, the IC50 in [1] came to 158 nM; in data set [7], 142 nM; with A-375, 527 nM; in the data set on LNCaP it was 117 nM; in the data set with DU-145, 464 nM; in data set [6], 184 nM.
For the compound `COc1cc(C(=O)c2csc(Nc3ccccc3)n2)cc(OC)c1OC`, the IC50 stood at 21 nM in data set [1]; 65 nM in data set [7]; 28 nM in the data set on A-375; 28 nM with LNCaP; 71 nM in the data set on DU-145; 43 nM in [6].
`COc1cc(C(=O)c2csc(-c3ccccc3)n2)cc(OC)c1OCc1ccccc1`: the IC50 is over 10000 nM in data set [1]; 10600 nM in data set [7]; over 10000 nM with A-375; over 10000 nM in the data set with LNCaP; over 10000 nM in the data set with DU-145; over 10000 nM in data set [6].
For the compound `COc1cc(-c2cccc3[nH]c(-c4n[nH]c5ccccc45)nc23)cc(OC)c1OC`, the IC50 in data set [1] was determined as 800 nM; in the data set on A-375, 1100 nM; in the data set with LNCaP, 1600 nM; in the data set on DU-145, 4000 nM; in data set [6], 1000 nM.
Consider `COc1cc(C(=O)c2c[nH]c(Nc3ccccc3)n2)cc(OC)c1OC`, for which the IC50 (in [1]; in data set [7]; in the data set on A-375; in the data set on LNCaP; in the data set with DU-145; in [6]) was over 30000 nM each time.
`COc1cc(-c2cccc3[nH]c(-c4ccc5[nH]ccc5c4)nc23)cc(OC)c1OC`: the IC50 in data set [1] was found to be 22 nM; in the data set with A-375, 25 nM; with LNCaP, 28 nM; with DU-145, 57 nM; in data set [6] it was 20 nM. In addition, the values for the inhibition at Tubulin (Bos taurus) [2] and at Tubulin (Bos taurus) [4] were 30% and 60%, respectively.
Consider `COc1cc(-c2cccc3[nH]c(-c4ccccc4)nc23)cc(OC)c1OC`, for which the IC50 in [1] was 2400 nM; with LNCaP, 2100 nM; in the data set on DU-145, 7800 nM; in data set [6], 2100 nM.
For the compound `COCOc1c(OC)cc(C(=O)c2csc(-c3ccccc3)n2)cc1OC`, the IC50 in data set [1] stood at 17 nM; in [7] it was 19 nM; in the data set on A-375, 20 nM; in the data set with LNCaP, 31 nM; in the data set on DU-145 it was 112 nM; in [6] it was 22 nM. Further, the t1/2 in the data set with Liver microsome [3] was 7.8 min; with Liver, 4 min; in the data set on Liver microsome [5], 9.7 min.

For the origin of these results see ChEMBL document CHEMBL3352202 (J Med Chem, 2014).
